Laboratory results reported in publication PMC9112330 (ACS Infectious Diseases, 2022).

Assay: In vivo fluorescence bioimaging / biodistribution
Set-up: species or system mouse
Conditions: n = 2
How it was run: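 AF680 was attached through a cysteine inserted between the PNA and the dendron, by maleimide coupling. Two NMRI-nu mice received 200 μL of 10 μM labelled conjugate. Under 2% isoflurane, epifluorescence was imaged at 675/720 nm from pre-injection to 48 h, followed by an ex vivo organ scan. Body and kidney ROI signals were expressed as % of initial signal (Y0, from linear regression of the first three points), and half-life came from one-phase decay fit.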

In the case of “H-(Gbu)8-(DAB)4-(DAB)2-DAB-Cys(AF680)-CTCATACTCT-NH2 [AF680-PNA4897]”, the “organ accumulation of remaining fluorescence” value (ex vivo scan of excised organs 48 h post i.v. administration) was “accumulated predominantly in the kidney and in the liver” and the “time to distribution in the whole body” value (i.v. tail vein, 200 μL of 10 μM, nude mice, near-IR fluorescence imaging) was less than 5 min.
